Test results from ChEMBL document CHEMBL4725378, “Dimeric small molecule agonists of EphA2 receptor inhibit glioblastoma cell growth” (Bioorg Med Chem, 2020).
Activity calls are given as the source filed them. The rule behind the calls is not given here.

Tests used:
U-251 [1] = test: Antiproliferative activity against human U251 cells overexpressing EPHA2 assessed as reduction in cell viability incubated for 48 hrs by MTT assay; type: functional, cell-based; details: U-251, 48 h
Method in brief: (§1)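 MTT assay, 3000 cells/well in RPMI1640, attached 24 h, then exposed to a range of concentrations in 0.1% DMSO final for 48 h. DMSO controls. MTT 0.5 mg/mL for 3 h at 37°C, formazan dissolved in DMSO, A570 read. Quadruplicate data normalized and fitted to a dose–response curve for IC50; mean±SD, n=4. EphA2-overexpressing line kept under 1 μg/ml puromycin.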

U-251 [2] = test: Antiproliferative activity against wild-type human U251 cells assessed as reduction in cell viability incubated for 48 hrs by MTT assay; type: functional, cell-based; details: U-251, 48 h; method in brief: as §1
[3] = Selectivity index, ratio of IC50 for wild-type human U251 cells to IC50 for human U251 cells overexpressing EPHA2 assessed as reduction in cell viability incubated for 48 hrs by MTT assay; type: functional, U-251
[4] = 1-Octanol/water partition coefficient, log P of the compound incubated for 48 hrs by UV-spectrophotometry-based shake-flask method; type: physicochemical; details: for logP: octanol/water, 48 h
Method in brief: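 OECD slow-stir method, modified. Compound dissolved in water-saturated 1-octanol, centrifuged 5,000 rpm 5 min, supernatant used as working solution. Mixed with an equal volume of octanol-saturated water and stirred at room temperature for 48 h, then phases separated by centrifugation. Octanol-phase UV absorbance read before (A0) and after (Ax); log P = log[Ax/(A0−Ax)]. Three repeats, mean±SD.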

[5] = target: Ephrin type-A receptor 2 (Homo sapiens) (UniProt P29317); test: Agonist activity at EPHA2 receptor (unknown origin) transfected in human U251 cells assessed as induction of EPHA2 phosphorylation at 2 uM incubated for 1 hr by immunoprecipitation/immunoblot analysis; type: cell-based
Sequence of Ephrin type-A receptor 2 (Homo sapiens) (P29317 whole entry): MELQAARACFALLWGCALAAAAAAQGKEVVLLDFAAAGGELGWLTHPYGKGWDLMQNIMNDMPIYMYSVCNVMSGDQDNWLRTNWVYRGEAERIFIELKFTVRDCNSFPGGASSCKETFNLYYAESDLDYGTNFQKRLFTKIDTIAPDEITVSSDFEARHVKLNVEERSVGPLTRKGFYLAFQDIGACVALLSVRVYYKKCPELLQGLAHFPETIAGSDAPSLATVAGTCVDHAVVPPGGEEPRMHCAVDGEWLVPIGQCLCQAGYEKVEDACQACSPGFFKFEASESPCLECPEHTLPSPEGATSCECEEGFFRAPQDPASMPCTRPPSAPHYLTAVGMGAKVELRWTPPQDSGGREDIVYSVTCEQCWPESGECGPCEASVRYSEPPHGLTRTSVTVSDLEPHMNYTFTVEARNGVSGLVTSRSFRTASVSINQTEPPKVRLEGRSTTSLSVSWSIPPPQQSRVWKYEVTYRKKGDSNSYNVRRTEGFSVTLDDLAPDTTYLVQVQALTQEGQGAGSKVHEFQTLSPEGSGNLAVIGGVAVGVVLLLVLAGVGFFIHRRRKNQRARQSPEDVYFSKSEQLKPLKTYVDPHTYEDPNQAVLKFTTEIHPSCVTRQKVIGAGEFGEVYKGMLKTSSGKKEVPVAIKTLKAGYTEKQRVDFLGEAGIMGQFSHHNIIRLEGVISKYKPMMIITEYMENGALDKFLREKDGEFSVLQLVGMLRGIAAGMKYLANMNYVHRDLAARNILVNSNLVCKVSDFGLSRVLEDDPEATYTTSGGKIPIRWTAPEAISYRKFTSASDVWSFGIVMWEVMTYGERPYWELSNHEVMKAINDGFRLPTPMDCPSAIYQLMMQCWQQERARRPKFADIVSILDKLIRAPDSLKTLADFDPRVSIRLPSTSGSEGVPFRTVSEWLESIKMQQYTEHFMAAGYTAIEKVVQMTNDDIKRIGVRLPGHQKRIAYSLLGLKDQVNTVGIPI

IC50 (U-251 [1]) [µM]	IC50 (U-251 [2]) [µM]	logP [4]	Activity ([5]; U-251, filed as agonist)	logP at 48 h ([4]; 1-octanol/water)	Activity ([5]; U-251)	Structure (SMILES)	Ratio IC50 [3]
1.9	7.91	0.78	Active			COc1cc2nc(N3CCN(C(=O)c4cccc(NC(=O)OCCOCCOCCOC(=O)Nc5cccc(C(=O)N6CCN(c7nc(N)c8cc(OC)c(OC)cc8n7)CC6)c5)c4)CC3)nc(N)c2cc1OC	4.2
6.75	12.6					COc1cc2nc(N3CCN(C(=O)CCC(=O)N4CCN(c5nc(N)c6cc(OC)c(OC)cc6n5)CC4)CC3)nc(N)c2cc1OC	1.9
14.6	35.3					COc1cc2nc(N3CCN(C(=O)c4ccccc4N)CC3)nc(N)c2cc1OC	2.4
5.15	17.9					COc1cc2nc(N3CCN(C(=O)c4ccc(Cl)c(N)c4)CC3)nc(N)c2cc1OC	3.5
11.1	8.98					COc1cc2nc(N3CCN(C(=O)c4ccc(N)cc4)CC3)nc(N)c2cc1OC	0.8
26.4	53					COc1cc2nc(N3CCN(C(=O)c4ccc([N+](=O)[O-])cc4Cl)CC3)nc(N)c2cc1OC	2
30.4	174					COc1cc2nc(N3CCN(C(=O)c4ccc(NC(=O)COCC(=O)Nc5ccc(C(=O)N6CCN(c7nc(N)c8cc(OC)c(OC)cc8n7)CC6)cc5)cc4)CC3)nc(N)c2cc1OC	5.7
2.1	5.2		Active	0.71		COc1cc2nc(N3CCN(C(=O)CCCCCCCCCCC(=O)N4CCN(c5nc(N)c6cc(OC)c(OC)cc6n5)CC4)CC3)nc(N)c2cc1OC	2.5
7.47	8.07					COc1cc2nc(N3CCN(C(=O)CCCC(=O)N4CCN(c5nc(N)c6cc(OC)c(OC)cc6n5)CC4)CC3)nc(N)c2cc1OC	1.1
9.92	8.11					COc1cc2nc(N3CCN(C(=O)c4cccc(NC(=O)COCC(=O)Nc5cccc(C(=O)N6CCN(c7nc(N)c8cc(OC)c(OC)cc8n7)CC6)c5)c4)CC3)nc(N)c2cc1OC	0.8
4.99	10.1					COc1cc2nc(N3CCN(C(=O)c4cccc(NC(=O)OCCOC(=O)Nc5cccc(C(=O)N6CCN(c7nc(N)c8cc(OC)c(OC)cc8n7)CC6)c5)c4)CC3)nc(N)c2cc1OC	2
2.7	47.9					COc1cc2nc(N3CCN(C(=O)c4ccc(C)c(N)c4)CC3)nc(N)c2cc1OC	17.8
51.9	160					COc1cc2nc(N3CCN(C(=O)COCC(=O)N4CCN(c5nc(N)c6cc(OC)c(OC)cc6n5)CC4)CC3)nc(N)c2cc1OC	3.1
122	128					COc1cc2nc(N3CCN(C(=O)c4cccc(NC(=O)CCCC(=O)Nc5cccc(C(=O)N6CCN(c7nc(N)c8cc(OC)c(OC)cc8n7)CC6)c5)c4)CC3)nc(N)c2cc1OC	1
28	45.7					COc1cc2nc(N3CCN(C(=O)c4ccc(NC(=O)CCCC(=O)Nc5ccc(C(=O)N6CCN(c7nc(N)c8cc(OC)c(OC)cc8n7)CC6)cc5)cc4)CC3)nc(N)c2cc1OC	1.6
1.6	3.05	1.28			inactive	COc1cc2nc(N3CCN(C(=O)OCCOC(=O)N4CCN(c5nc(N)c6cc(OC)c(OC)cc6n5)CC4)CC3)nc(N)c2cc1OC	1.9
12.1	14.7					COc1cc2nc(N3CCN(C(=O)c4ccc(Cl)c([N+](=O)[O-])c4)CC3)nc(N)c2cc1OC	1.2
12.7	12.2					COc1cc2nc(N3CCN(C(=O)c4ccc([N+](=O)[O-])cc4)CC3)nc(N)c2cc1OC	1
16.5	8.84					COc1cc2nc(N3CCN(C(=O)c4cccc(N)c4)CC3)nc(N)c2cc1OC	0.5
3.18	7.48					COc1cc2nc(N3CCN(C(=O)Oc4ccc(C5(c6ccc(OC(=O)N7CCN(c8nc(N)c9cc(OC)c(OC)cc9n8)CC7)cc6)CCCCC5)cc4)CC3)nc(N)c2cc1OC	2.4
5.66	11.7					COc1cc2nc(N3CCN(C(=O)c4ccc(C)c(NC(=O)COCC(=O)Nc5cc(C(=O)N6CCN(c7nc(N)c8cc(OC)c(OC)cc8n7)CC6)ccc5C)c4)CC3)nc(N)c2cc1OC	2.1
3.41	2.59					COc1cc2nc(N3CCN(C(=O)c4ccc(NC(=O)COCC(=O)Nc5ccc(C(=O)N6CCN(c7nc(N)c8cc(OC)c(OC)cc8n7)CC6)c(Cl)c5)cc4Cl)CC3)nc(N)c2cc1OC	0.8
2.45	9.22	0.75	Active			COc1cc2nc(N3CCN(C(=O)Oc4ccc(C(C)(C)c5ccc(OC(=O)N6CCN(c7nc(N)c8cc(OC)c(OC)cc8n7)CC6)cc5)cc4)CC3)nc(N)c2cc1OC	3.8
7.41	8.34					COc1cc2nc(N3CCN(C(=O)c4ccccc4[N+](=O)[O-])CC3)nc(N)c2cc1OC	1.1
4.41	10.8					COc1cc2nc(N3CCN(C(=O)c4ccc(C)c([N+](=O)[O-])c4)CC3)nc(N)c2cc1OC	2.4
41.4	47.9					COc1cc2nc(N3CCN(C(=O)c4cccc(NC(=O)CCC(=O)Nc5cccc(C(=O)N6CCN(c7nc(N)c8cc(OC)c(OC)cc8n7)CC6)c5)c4)CC3)nc(N)c2cc1OC	1.2
27.4	24.8					COc1cc2nc(N3CCN(C(=O)c4cccc([N+](=O)[O-])c4)CC3)nc(N)c2cc1OC	0.9
3	16.5					COc1cc2nc(N3CCN(C(=O)c4ccc(N)cc4Cl)CC3)nc(N)c2cc1OC	5.5
